One may read the inhibition as the relative decrease from the control value, in per cent.

Screen size: about 290,000 compounds; about 1,300 (0.45%) were called active.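 Rule for the calls: active = inhibition above the mean plus 3 SD of all compounds in the same screening run (cut at about 4.5% in these data); inactive = the rest.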 The sample as a whole holds a higher share of actives than the screen did.

This is an account of results in PubChem BioAssay AID1556 (The Scripps Research Institute Molecular Screening Center, 2009).

The subject of this test is metallo-beta-lactamase IMP-1 (Pseudomonas aeruginosa). Description: IMP-1 metallo-beta-lactamase inhibitors, primary screen, biochemical, epi-absorbance readout, Pseudomonas aeruginosa enzyme (AID 1556).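 Note: 0% = IMP-1 with DMSO and 100% = DMSO wells lacking enzyme.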 The conditions noted are these: purified IMP-1, nitrocefin hydrolysis, epi-absorbance fluorescence; at 5.6 µM; hits give high values. The procedure, abridged: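 System: purified IMP-1 / Input: IMP-1 dispensed at 0.2 nM / Medium: 50 mM HEPES pH 7.1, 50 µM ZnSO4, 0.05% Brij 35 / Timing: 15 min enzyme–compound preincubation, then 25 min nitrocefin reaction, 25 °C / Technique: plate fluorescence quenching by hydrolysis product, ex 480/em 530 nm / Repeats: singlicate testing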
For `CN(C)c1ccnc2sc(C(=O)c3ccccc3)c(N)c12`, the inhibition is -4.61% (inactive). The result for `CCCc1cc(=O)oc2c(C)c(OCC(=O)NCc3ccccn3)ccc12` reads -4.36% (inactive). Consider `COc1ccc(CCNC(=O)c2cnc(Cl)c(Cl)c2)cc1`, for which the inhibition is -2.17% (inactive).

In the case of `COc1ccc2cc(S(=O)(=O)Nc3ccccn3)ccc2c1`, the inhibition is -3.85% (inactive). With `CCOC(=O)CCCNC(=O)COC(=O)/C=C/c1ccc2c(c1)OCO2`, the inhibition is -0.37% (inactive). The result for `O=C(O)c1ccc2c3c(cccc13)C(=O)N(OS(=O)(=O)c1ccccc1)C2=O` reads -1.83% (inactive); that for `N#CC1=C(N)Oc2c(sc3ccccc23)C1c1ccco1` (stereo not drawn), 5.37% (active); that for `O=C(Nc1ccccc1)c1ccco1`, -3.16% (inactive). As to `Cc1cc(OCC(=O)NCC(O)c2ccccc2)c2c(C)c(C)c(=O)oc2c1` (stereo not drawn), the inhibition was -1.48% (inactive). For the molecule `C/C(=N\Nc1ncc(Cl)cc1Cl)c1cccs1`, the inhibition is -0.11% (inactive). As to `O=C(NCCCN1CCCCCC1)C1CC(=O)N(C2CCCC2)C1` (stereo not drawn), the inhibition was 6.55% (active). For the molecule `COc1ccc(NC(=O)Cn2ncn3c(cc4ccccc43)c2=O)c(OC)c1OC`, the inhibition is -2.6% (inactive). Regarding `CCOc1cc(NC(=O)c2cnccn2)c(OCC)cc1NC(=O)c1ccc(C)cc1`, the inhibition is -4.22% (inactive).

As for `COc1ccc(C2c3[nH]c4ccccc4c3C[C@H]3C(=O)N(CC(C)C)CC(=O)N23)c(OC)c1` (stereo partly drawn), the inhibition was -2.7% (inactive). Turning to `COc1ccc(C(=O)NNC(=O)c2cnccn2)cc1[N+](=O)[O-]`, the inhibition is 5.35% (active).

As to `CSC1=N/C(=C\C=C\c2cccs2)C(=O)S1`, the inhibition is 12.2% (active).

Take `COc1ccc(NC(=O)CCC(=O)Nc2nnc(C3CCCCC3)s2)cc1`: the inhibition was -2.6% (inactive). The result for `COc1ccccc1N1CCN(S(=O)(=O)CCNC(=O)c2ccc(OC(C)C)cc2)CC1` reads -1.73% (inactive). With `CCN(c1ccccc1)S(=O)(=O)c1cc2c(cc1C)n(C)c(=O)c(=O)n2C`, the inhibition is -1.34% (inactive). The result for `COc1ccc(Cl)cc1NC(=O)CCS(=O)(=O)c1cc2c(cc1C)NC(=O)CO2` reads -3.94% (inactive); that for `O=C(Nc1ccccc1Cc1ccccc1)c1ccc2c(c1)SC1=NS(=O)(=O)CCN12`, -3.52% (inactive). Turning to `Cc1ccc(Cn2cc(C(=O)NN)c(=O)c3ccc(F)cc32)cc1`, the inhibition is -2.47% (inactive). In the case of `O=C(NCCc1ccc(Cl)cc1)C1CC(=O)N(C2CCCCC2)C1` (stereo not drawn) it was -3.24% (inactive); in that of `CCCCCCC(=O)Nc1nc(C)c(-c2csc(Nc3cc(Cl)ccc3OC)n2)s1`, -2.05% (inactive); in that of `Cc1cccc2c1cnn2C(=O)CCC(=O)NC1CCCCC1`, -3.55% (inactive).

On to `CN(C)/N=C/c1cc(Cl)cc([N+](=O)[O-])c1O`, for which the inhibition is 4.62% (active). As to `COc1cc(Br)cc(/C=N/c2ncn[nH]2)c1O`, the inhibition is 7.88% (active).

As for `CSCCC(NC(=O)c1ccc(Cl)cc1Cl)C(=O)NNC(=O)c1csc(N2CCOCC2)n1` (stereo not drawn), the inhibition was -2.46% (inactive).

Consider `CN1C(=O)c2cccc3c(N)ccc(c23)C1=O`, for which the inhibition was 41.5% (active). `Cc1cccc(OCC(=O)Nc2ccc(C(=O)O)cc2NC(=O)COc2cccc(C)c2)c1`: the inhibition is -0.18% (inactive). On to `COc1ccc(-n2c(=O)[nH]c3cc(C(=O)NCCc4ccc(OC)c(OC)c4)ccc3c2=O)c(OC)c1`, for which the inhibition was -0.95% (inactive). Turning to `CCOC(CNC(=O)C1CCN(S(=O)(=O)c2ccc3nc4c(c(C(=O)O)c3c2)CC(C)CC4)CC1)OCC` (stereo not drawn), the inhibition is -0.25% (inactive). In the case of `NS(=O)(=O)c1ccc(NC(=O)COC(=O)c2c3c(nc4ccccc24)/C(=C\c2ccc4c(c2)OCO4)CCC3)cc1` it was 28% (active).

On to `Cc1cc(C(=O)N/N=C/c2ccc(O)c([N+](=O)[O-])c2)c(C)n1-c1ccc(F)cc1`, for which the inhibition is -0.78% (inactive). For the molecule `N#Cc1c(Cl)nc(-c2cccnc2)nc1-c1ccccc1`, the inhibition is 9.55% (active).

In the case of `COc1ccc(/C=C2\SC(=S)N(CCC(=O)Nc3ccccn3)C2=O)cc1OC`, the inhibition was -4.91% (inactive). On to `CCOC(=O)c1cc2cc3ccccc3cc2oc1=O`, for which the inhibition was 0.55% (inactive). In the case of `CC(C)(C)OC(=O)NCCCCCC(=O)N/N=C/c1coc2ccccc2c1=O` it was -0.81% (inactive); in that of `COc1ccc(NC(=O)CCN2C(=O)/C(=C/c3ccc4c(c3)OCO4)SC2=S)cc1`, -3.16% (inactive). With `COc1ccc(/C=C(\C#N)c2c[nH]c3ccccc23)cc1`, the inhibition is -0.02% (inactive).

For the molecule `Cc1ccc(S(=O)(=O)N2CCN=C2SCc2c(F)cccc2Cl)cc1`, the inhibition was 0.72% (inactive).

`Cn1ccc(=Nc2ccc(NC(=O)c3ccc(N=c4ccn(C)c5ccc([N+](=O)[O-])cc45)cc3)cc2)cc1`: the inhibition is 14.8% (active). As for `O=C(NCc1ccncc1)C(=O)NCC1OCCN1S(=O)(=O)c1ccc(Br)cc1` (stereo not drawn), the inhibition was -1.07% (inactive). On to `CC(=O)c1ccc(-c2ccc(Cn3c(C)nc4cc(N)c(C)nc43)cc2)cc1`, for which the inhibition was -0.56% (inactive).

For `Cc1cc(=O)oc2cc(OCC(=O)Nc3nnc(C4CC4)s3)ccc12`, the inhibition is -1.51% (inactive). For `O=C(Nc1ccc2nccnc2c1)c1ccco1`, the inhibition is -1.29% (inactive). For the molecule `CCc1ccc(NC(=O)Cn2nnc(C(=O)NCc3ccc4c(c3)OCO4)c2N)cc1`, the inhibition was 0.66% (inactive).

Consider `Cc1cc(NC(=O)CSc2nnc(Nc3ccccc3F)s2)no1`, for which the inhibition is -0.94% (inactive). In the case of `Cc1cc(NC(=O)Nc2ccccc2[N+](=O)[O-])no1`, the inhibition is -1.98% (inactive). Take `CCCCC(c1nnnn1CS(=O)(=O)c1ccc(C)cc1)N1CCC(C(N)=O)CC1` (stereo not drawn): the inhibition was 0.14% (inactive).

For `CC(=O)c1cc2c(cc1NC(=O)Cn1nc(-c3ccc(F)cc3)ccc1=O)OCO2`, the inhibition is -1% (inactive). The result for `Cc1cccc(NS(=O)(=O)c2cc(Cl)ccc2Cl)n1` reads 4.66% (active). In the case of `COc1ccc(NC(=O)CN2C(=O)COc3ccc(S(=O)(=O)N4CCOCC4)cc32)cc1` it was -3.61% (inactive). In the case of `CC1=C(C(=O)OC2CCCCC2)C(c2ccccc2F)NC(=O)N1` (stereo not drawn) it was -2.31% (inactive). In the case of `COc1cccc(CNC(=O)C2CC(=O)N(C3CCCCCCC3)C2)c1` (stereo not drawn), the inhibition is -1.11% (inactive). In the case of `CCOC(=O)C1=C(c2ccccc2)NC(=O)NC1c1cc(OC)c(OC)cc1OC` (stereo not drawn), the inhibition was -2.08% (inactive). As for `CCc1ccccc1NC(=O)CCOc1ccccc1`, the inhibition was -1.54% (inactive). The result for `COc1ccc2c(CC(=O)Nc3nnc(C4CC4)s3)coc2c1` reads 68.4% (active).
